Measurements as given in ChEMBL document CHEMBL1821586, “Identification and biological activities of new taccalonolide microtubule stabilizers” (J Med Chem, 2011).
Values belong to the compound of their own block, whether it stands above or below them. Activity calls are given as the source filed them. The rule behind the calls is not given here.

Columns and labels:
[1] = Antitumor activity against mouse 16/C cells allografted in mouse B6C3F1 assessed as gross log cell killing at 73.5 mg/kg, iv relative to control; type: functional
HeLa [2] = assay: Induction of interphase microtubule bundling in human HeLa cells at 0.5 uM after 18 hrs by indirect immunofluorescence analysis; type: cell-based
[3] = Antitumor activity against mouse 16/C cells allografted in mouse B6C3F1 assessed as delay in tumor growth at 73.5 mg/kg, iv relative to control; type: functional
In short: (§1)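 Mammary 16/C fragments implanted s.c. bilaterally in female B6C3F1 mice on day 0, 5 mice/group, IV dosing in 0.2 ml. Tumors measured 2–3 times weekly. T-C = median days for treated vs control tumors to reach 1000 mg. Gross log cell kill = (T-C)/3.32×Td, with Td the doubling time from a log-linear fit of control tumor growth.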

HeLa [4] = assay: Cell cycle arrest in human HeLa cells assessed as accumulation of cells at G2/M phase at 12 nM after 18 hrs by flow cytometric analysis; type: functional, cell-based
In short: (§2)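 DNA stained with propidium iodide (Krishan's reagent); DNA content measured by flow cytometry and plotted as PI intensity vs events.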

HeLa [5] = assay: Inhibition of beta tubulin in human HeLa cells assessed asultiple abnormal mitotic spindle formation at 12 nM after 18 hrs by immunofluorescence analysis; type: cell-based
[6] = Antitumor activity against mouse 16/C cells allografted in mouse B6C3F1 assessed as decrease in tumor mass at 73.5 mg/kg, iv; type: functional
In short: (§3)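 Female B6C3F1 mice (mean 19.3 ± 1.0 g) carried bilateral s.c. Mammary 16/C tumor fragments implanted day 0, 5 mice/group. […] All were given IV in 0.2 ml. Tumor mass = L×W²/2, measured 2–3 times weekly. %T/C = treated/control median mass, zeros included, taken when control tumors reach ~700–1200 mg.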

Mus musculus [7] = assay: Toxicity in B6C3F1 mouse allografted with mouse 16/C cells assessed as mean body weight loss at 73.5 mg/kg, iv (reference value: -2.2%); type: organism-based; parameters: dose 73.5 mg/kg, route intravenous; details: in vivo
HeLa [8] = assay: Inhibition of beta tubulin in human HeLa cells assessed asultiple abnormal mitotic spindle formation at 0.32 uM after 18 hrs by immunofluorescence analysis; type: cell-based
HeLa [9] = assay: Cell cycle arrest in human HeLa cells assessed as accumulation of cells at G2/M phase at 0.32 uM after 18 hrs by flow cytometric analysis; type: functional, cell-based; in short: as §2
HeLa [10] = assay: Induction of interphase microtubule bundling in human HeLa cells at 0.32 uM after 18 hrs by indirect immunofluorescence; type: cell-based
HeLa [11] = assay: Antiproliferative activity against human HeLa cells after 48 hrs by SRB assay; type: functional, cell-based
In short: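 HeLa cells grown in BME with 10% FBS and 50 µg/ml gentamicin, drug-treated 48 h, proliferation read by SRB assay.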

HeLa [12] = assay: Inhibition of beta tubulin in human HeLa cells assessed asultiple abnormal mitotic spindle formation at 13.5 uM after 18 hrs by immunofluorescence analysis; type: cell-based
HeLa [13] = assay: Induction of interphase microtubule bundling in human HeLa cells at 13.5 uM after 18 hrs by indirect immunofluorescence; type: cell-based
HeLa [14] = assay: Cell cycle arrest in human HeLa cells assessed as accumulation of cells at G2/M phase at 13.5 uM after 18 hrs by flow cytometric analysis; type: functional, cell-based; in short: as §2
HeLa [15] = assay: Induction of interphase microtubule bundling in human HeLa cells at 0.8 uM after 18 hrs by indirect immunofluorescence analysis; type: cell-based
HeLa [16] = assay: Inhibition of beta tubulin in human HeLa cells assessed asultiple abnormal mitotic spindle formation at 0.8 uM after 18 hrs by immunofluorescence analysis; type: cell-based
HeLa [17] = assay: Cell cycle arrest in human HeLa cells assessed as accumulation of cells at G2/M phase at 0.8 uM after 18 hrs by flow cytometric analysis; type: functional, cell-based
[18] = Toxicity in B6C3F1 mouse allografted with mouse 16/C cells assessed as lethality at 90 mg/kg, iv administered on days 1,4,6, 8, 9, 10 and 11 measured after 12 days relative to control; type: organism-based; parameters: dose 90 mg/kg, route intravenous; details: in vivo, read-out: Activity
In short: (§4)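 Female B6C3F1 mice, 5 per group, bore bilateral s.c. Mammary 16/C fragments. Taccalonolides in DMSO:Cremophor diluted with water were given i.v. on days 1, 4, 6 plus a later dose (A, N) or days 8, 9, 11 (E). Mice were weighed and observed daily, and lethality was recorded per group.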

[19] = Antitumor activity against mouse 16/C cells allografted in mouse B6C3F1 assessed as gross log cell killing at 90 mg/kg, iv administered on days 1,4,6, 8, 9, 10 and 11 relative to control; type: functional
In short: (§5)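 Mammary 16/C tumor fragments implanted bilaterally s.c. in female B6C3F1 mice on day 0, 5 mice/group. Taccalonolides in 50% DMSO:50% Cremophor stock, diluted with sterile water, given i.v. in 0.2 ml on days 1, 4, 6, plus one dose 2–3 days later (A, N) or further doses days 8, 9, 11 (E). Tumor mass = length × width²/2, measured 2–3 times weekly. Gross log cell kill = (T-C)/3.32 × Td, with T-C the days to 1000 mg.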

[20] = Antitumor activity against mouse 16/C cells allografted in mouse B6C3F1 assessed as decrease in tumor mass at 90 mg/kg, iv administered on days 1,4,6, 8, 9, 10 and 11 relative to control; type: functional; in short: as §3
HeLa [21] = assay: Induction of interphase microtubule bundling in human HeLa cells at 2.5 uM after 18 hrs by indirect immunofluorescence analysis; type: cell-based
HeLa [22] = assay: Cell cycle arrest in human HeLa cells assessed as accumulation of cells at G2/M phase at 2.5 uM after 18 hrs by flow cytometric analysis; type: functional, cell-based; in short: as §2
[23] = Antitumor activity against mouse 16/C cells allografted in mouse B6C3F1 assessed as delay in tumor growth at 90 mg/kg, iv administered on days 1,4,6, 8, 9, 10 and 11 relative to control; type: functional; in short: as §1
[24] = Toxicity in B6C3F1 mouse allografted with mouse 16/C cells assessed as lethality at 54 mg/kg, iv administered on days 1,4,6, 8, 9, 10 and 11 measured after 12 days relative to control; type: organism-based; parameters: dose 54 mg/kg, route intravenous; details: in vivo, read-out: Activity; in short: as §4
Mus musculus [25] = assay: Toxicity in B6C3F1 mouse allografted with mouse 16/C cells assessed as mean body weight loss at 54 mg/kg, iv administered on days 1,4,6, 8, 9, 10 and 11 (reference value: -2.2%); type: organism-based; parameters: dose 54 mg/kg, route intravenous; details: in vivo
[26] = Antitumor activity against mouse 16/C cells allografted in mouse B6C3F1 assessed as decrease in tumor mass at 54 mg/kg, iv administered on days 1,4,6, 8, 9, 10 and 11 relative to control; type: functional; in short: as §3
HeLa [27] = assay: Inhibition of beta tubulin in human HeLa cells assessed asultiple abnormal mitotic spindle formation at 2.5 uM after 18 hrs by immunofluorescence analysis; type: cell-based
[28] = Antitumor activity against mouse 16/C cells allografted in mouse B6C3F1 assessed as gross log cell killing at 54 mg/kg, iv administered on days 1,4,6, 8, 9, 10 and 11 relative to control; type: functional; in short: as §5
[29] = Antitumor activity against mouse 16/C cells allografted in mouse B6C3F1 assessed as delay in tumor growth at 54 mg/kg, iv administered on days 1,4,6, 8, 9, 10 and 11 relative to control; type: functional; in short: as §1
Mus musculus [30] = assay: Toxicity in B6C3F1 mouse allografted with mouse 16/C cells assessed as mean body weight loss at 90 mg/kg, iv administered on days 1,4,6, 8, 9, 10 and 11 (reference value: -2.2%); type: organism-based; parameters: dose 90 mg/kg, route intravenous; details: in vivo
HeLa [31] = assay: Inhibition of beta tubulin in human HeLa cells assessed asultiple abnormal mitotic spindle formation at 57 uM after 18 hrs by immunofluorescence analysis; type: cell-based
HeLa [32] = assay: Induction of interphase microtubule bundling in human HeLa cells at 57 uM after 18 hrs by indirect immunofluorescence; type: cell-based
HeLa [33] = assay: Cell cycle arrest in human HeLa cells assessed as accumulation of cells at G2/M phase at 111 uM after 18 hrs by flow cytometric analysis; type: functional, cell-based; in short: as §2
HeLa [34] = assay: Induction of interphase microtubule bundling in human HeLa cells at 3.5 uM after 18 hrs by indirect immunofluorescence analysis; type: cell-based
HeLa [35] = assay: Inhibition of beta tubulin in human HeLa cells assessed asultiple abnormal mitotic spindle formation at 3.5 uM after 18 hrs by immunofluorescence analysis; type: cell-based
HeLa [36] = assay: Cell cycle arrest in human HeLa cells assessed as accumulation of cells at G2/M phase at 3.5 uM after 18 hrs by flow cytometric analysis; type: functional, cell-based; in short: as §2
HeLa [37] = assay: Inhibition of beta tubulin in human HeLa cells assessed asultiple abnormal mitotic spindle formation at 0.6 uM after 18 hrs by immunofluorescence analysis; type: cell-based
HeLa [38] = assay: Cell cycle arrest in human HeLa cells assessed as accumulation of cells at G2/M phase at 0.6 uM after 18 hrs by flow cytometric analysis; type: functional, cell-based; in short: as §2
HeLa [39] = assay: Induction of interphase microtubule bundling in human HeLa cells at 0.6 uM after 18 hrs by indirect immunofluorescence; type: cell-based

Structure (SMILES): CC(=O)O[C@H]1C(=O)[C@@]2(C)[C@H]([C@H](OC(=O)c3ccccc3)[C@]3(O)C[C@H](OC(=O)[C@H](O)[C@@H](NC(=O)c4ccccc4)c4ccccc4)C(C)=C1C3(C)C)[C@]1(OC(C)=O)CO[C@@H]1C[C@@H]2O [PACLITAXEL]
- LCK [1]: 4.8
- Activity (HeLa [2]): Active
- Time [3]: 19 days
- Activity (HeLa [4]): Active
- inhibition (HeLa [5]): Active
- T/C [6]: 0%
- Activity (Mus musculus [7]): -6.3%

Structure (SMILES): CC(=O)O[C@H]1[C@H]2[C@H]([C@@H]3[C@@H](O)[C@@H]4[C@H]([C@H](C)C=C5OC(=O)[C@@](C)(O)[C@@]54C)[C@@]3(C)[C@H]1OC(C)=O)[C@@H](O)C(=O)[C@@]1(O)C[C@@H]3O[C@@H]3[C@H](OC(C)=O)[C@]21C [TACCALONOLIDE AB]
- inhibition (HeLa [12]): Active
- IC50 (HeLa [11]): 2770 nM
- Activity (HeLa [13]): Active
- Activity (HeLa [14]): Active

Structure (SMILES): CC(=O)O[C@H]1[C@H]2[C@H]([C@@H]3[C@@H](O)[C@@H]4[C@H]([C@H](C)C=C5OC(=O)[C@@](C)(O)[C@@]54C)[C@@]3(C)[C@H]1OC(C)=O)[C@@H](O)C(=O)[C@H]1C[C@@H]3O[C@@H]3[C@H](OC(C)=O)[C@]21C [TACCALONOLIDE B]
- Activity (HeLa [15]): Active
- inhibition (HeLa [16]): Active
- IC50 (HeLa [11]): 190 nM
- Activity (HeLa [17]): Active

Structure (SMILES): CC(=O)O[C@@H]1[C@H]2[C@@H]3[C@@H](O)C(=O)[C@H]4C[C@@H]5O[C@@H]5[C@H](OC(C)=O)[C@]4(C)[C@H]3C[C@H](OC(C)=O)[C@]2(C)[C@@H]2[C@@H]1[C@]1(C)C(=C[C@H]2C)OC(=O)[C@@]1(C)O [TACCALONOLIDE E]
- mortality at 288 h [18]: 0%
- LCK [19]: 1.25
- T/C [20]: 17%
- Activity (HeLa [21]): Active
- Activity (HeLa [22]): Active
- Time [23]: 5 days
- mortality at 288 h [24]: 0%
- Activity (Mus musculus [25]): -2%
- T/C [26]: 81%
- IC50 (HeLa [11]): 644 nM
- inhibition (HeLa [27]): Active
- LCK [28]: 0.25
- Time [29]: 1 days
- Activity (Mus musculus [30]): -4.1%

Structure (SMILES): CC(=O)O[C@@H]1[C@H]2[C@H]3[C@H]([C@H](OC(C)=O)[C@H](OC(C)=O)[C@]2(C)[C@@H]2[C@@H]1[C@]1(C)C(=C[C@H]2C)OC(=O)[C@@]1(C)O)[C@@]1(C)[C@@H](OC(C)=O)[C@H]2O[C@H]2C[C@]1(O)C(=O)[C@@H]3O [TACCALONOLIDE Z]
- inhibition (HeLa [37]): Active
- IC50 (HeLa [11]): 120 nM
- Activity (HeLa [38]): Active
- Activity (HeLa [39]): Active

Second part, led by results:

- IC50 (HeLa [11]): 32.3 nM
Structure (SMILES): CC(=O)O[C@@H]1[C@H]2[C@H]3[C@H]([C@H](OC(C)=O)[C@H](OC(C)=O)[C@]2(C)[C@@H]2[C@@H]1[C@]1(C)C(=C[C@H]2C)OC(=O)[C@@]1(C)O)[C@@]1(C)[C@@H](OC(C)=O)[C@H]2O[C@H]2C[C@]1(O)C(=O)[C@@H]3OC(C)=O [TACCALONOLIDE AA]
- inhibition (HeLa [8]): Active
- Activity (HeLa [9]): Active
- Activity (HeLa [10]): Active

- IC50 (HeLa [11]): 13100 nM
Structure (SMILES): CC(=O)O[C@@H]1[C@H]2[C@@H]3[C@@H](OC(C)=O)C(=O)[C@@]4(O)C[C@@H]5O[C@@H]5[C@H](OC(C)=O)[C@]4(C)[C@H]3C[C@H](OC(C)=O)[C@]2(C)[C@@H]2[C@@H]1[C@]1(C)C(=C[C@H]2C)OC(=O)[C@@]1(C)O [TACCALONOLIDE R]
- inhibition (HeLa [31]): Active
- Activity (HeLa [32]): Active
- Activity (HeLa [33]): Active

- IC50 (HeLa [11]): 335 nM
Structure (SMILES): CC(=O)O[C@@H]1[C@H]2[C@@H]3[C@@H](OC(C)=O)C(=O)[C@@]4(O)C[C@@H]5O[C@@H]5[C@H](OC(=O)CC(C)C)[C@]4(C)[C@H]3C[C@H](OC(C)=O)[C@]2(C)[C@@H]2[C@@H]1[C@]1(C)C(=C[C@H]2C)OC(=O)[C@@]1(C)O [TACCALONOLIDE T]
- Activity (HeLa [34]): Active
- inhibition (HeLa [35]): Active
- Activity (HeLa [36]): Active
